High-throughput results deposited in PubChem BioAssay by several laboratories.
CHOP inhibitor – blocks CHOP induction under ER stress; CHO-K1 CHOP-promoter luciferase, tunicamycin-induced, 15-18 h; inhibition, % at 10 µM; actives 3.8% (n = 220,000);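 active means compounds that reduced the stress-induced luciferase reporter signal by more than about 70% of percent inhibition, limit read from the data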;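 further: 0% = tunicamycin plus vehicle and 100% = wells without tunicamycin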
UPR XBP1 act – adaptive UPR (XBP1) activation | activation, % at 20 µM | AID 463104 | actives 0.33% (n = 330,000) | CHO-XBP1 luciferase reporter, IRE1-XBP1 UPR activation, luminescence; percent of tunicamycin response, DMSO as zero;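 active means versus positive control, 20 µM dose yields 30% or more activation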;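 further: 100% = tunicamycin at 10 µg/mL and 0% = DMSO only wells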
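Material: CHO-XBP1 cells stably carrying IRE1-XBP1-driven luciferase reporter / Amount: 1000 cells per well / Compound: 20 µM, 1% DMSO / Times: 6 h treatment, 37 °C / Detection: luciferase luminescence / Measure: % activation of reporter signal versus tunicamycin and DMSO controls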
697 NFkB inh – inhibitors of the PMA/ionomycin-induced NF-kB reporter in 697 B cells; 697 B-cell NF-kB luciferase reporter, 16 h; inhibition, % at 4 µM; actives 0.33% (n = 330,000); in the data active means inhibition above about 35%
UPR CHOP act – apoptotic UPR (CHOP) activation; CHO-CHOP luciferase reporter, luminescence; percent of tunicamycin response over DMSO baseline; activation, % at 10 µM; actives 0.34% (n = 330,000); AID 449763;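 active means at 10 µM dose, activation of 40% or more, normalized to positive control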;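 further: 100% = tunicamycin at 10 µg/mL and 0% = DMSO alone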
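Assay system: CHO cells with stable CHOP pathway luciferase reporter; Buffer or medium: F12 plus 10% serum; Times: 16-18 h cell attachment, then 6 h compound exposure, 37 °C; Signal: luciferase luminescence; Read-out basis: percent activation relative to tunicamycin control; Control set: tunicamycin high control, DMSO low control.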
Jurkat NFkB inh – lowers PMA/ionomycin-induced NF-kB signal in Jurkat cells. actives 0.53% (n = 330,000). PMA/ionomycin-induced NF-kB luciferase reporter, luminescence. inhibition, % at 4 µM; in the data active means inhibition above about 50%
* = called active by the depositor; . = no result shown. The entries come from a sample that favours hits as a whole.

SMILES	CHOP inhibitor	UPR XBP1 act	697 NFkB inh	UPR CHOP act	Jurkat NFkB inh
CCOC(=O)c1cc2c(ccn2C)n1CC(=O)N1CCC(Cc2ccccc2)CC1	71*	1	-7	-2	-3
COc1ccccc1N1CCN(Cc2nc(N)nc(Nc3ccc(C)c(Cl)c3)n2)CC1	76*	4	-12	2	11
COc1ccc(Oc2nc(SC)nc3ccccc23)cc1	82*	-3	-18	-2	-9
O=C(c1cc2ccccc2cc1O)N1CCN(c2cccc(Cl)c2)CC1	.	-1	1	1	2
COc1ccc(NS(=O)(=O)c2ccc(NC(=O)C(CCSC)NC(N)=O)cc2)cc1 (centres undefined)	2	2	10	4	19
CCCCn1c(C)cc(C)c(S(=O)(=O)c2ccccc2C)c1=O	94*	-2	-3	0	0
COc1ccc(NC(=O)c2ccc(F)c(F)c2)c2ccccc12	.	6	-14	3	4
CCCCCCOc1ccc(C(=O)NCCCn2ccnc2)cc1	5	1	-5	1	-16
Cc1ccc(CNC(=O)C2CCN(c3nnc(N4CCCC4=O)s3)CC2)cc1	.	-1	-7	-1	1
CCCC(=O)n1nc(-c2cccnc2)nc1NCc1ccccc1	70*	.	.	.	.
COc1cccc(-c2c(C(=O)N/N=C/c3sccc3C)nnn2-c2nonc2N)c1	.	-7	11	-3	4
O=C(COc1cccc(Oc2ccccc2)c1)Nc1ccc(SC(F)F)cc1	66	-3	7	1	18
O=C1NC(=Nc2ccc(Cl)cc2)SC1Cc1cc(Cl)ccc1Cl (centres undefined)	71*	1	27	-2	13
CCOc1ccc(-c2nc(C#N)c(NCc3ccc4c(c3)OCO4)o2)cc1	78*	5	-3	2	5
O=C(Nc1cnccn1)Nc1ccc(Cl)cc1Cl	78*	4	-45	2	-22
CCOC(=O)Cc1ccc(NCc2ccc(Cl)cc2)cc1	78*	1	-1	0	11
COc1ccc(CCC(C)Nc2ccc(F)cc2)cc1 (centres undefined)	88*	-3	4	-2	-8
CC(C)C(NC(=O)c1ccco1)C(=O)NCc1ccc(C(=O)O)cc1 (centres undefined)	.	-3	-1	2	-2
COc1cccc(-c2nnc3sc(C4CCCCC4)nn23)c1	74*	-4	-50	-1	7
O=C(O)/C=C1\NC(=O)c2ccccc21	8	-4	3	-2	-10
Cc1ccc(C(=O)Nc2c(C)cc(-c3ccccc3)oc2=O)cc1	7	2	-46	0	-29
CCc1nc2c(cnn2-c2ccc(F)cc2)c(=O)n1-c1ccc(N2CCC(C)CC2)cc1	79*	-3	-1	0	14
CCCOc1ccc(-c2nnn(CC(=O)c3c[nH]c4ccccc34)n2)cc1	85*	-1	1	1	-8
Cc1cccc(C)c1NC(=O)CSc1nc(C)c(CC(=O)c2ccc(Br)cc2)c(C)c1C#N	91*	23	14	2	13
O=C(Nc1ccc(CN2CCOCC2)cc1)c1ccc(-c2ccc(Br)cc2)o1	80*	-4	-24	-2	10
SMILES	CHOP inhibitor	UPR XBP1 act	697 NFkB inh	UPR CHOP act	Jurkat NFkB inh
CCOc1ccccc1C(=O)N(Cc1sccc1C)C1CCS(=O)(=O)C1 (centres undefined)	.	-6	10	1	14
CCC(Sc1nc2ccc(C)cc2[nH]1)C(=O)O (centres undefined)	19	4	17	0	8
COCC(=O)N/N=C/c1c(C)[nH]n(-c2ccccc2)c1=O	73*	-2	13	7	8
Cc1ccc(-n2nnnc2-c2cnc(N3CCCC3)nc2C(F)(F)F)cc1	53	0	-54	0	-7
N#C/C(=C\c1c[nH]c2ccccc12)C(=O)c1ccc(O)c(O)c1	-1	.	.	.	.
O=C(Cc1cn(Cc2cccc(Cl)c2)c2ccccc12)N1CCCCCC1	76*	-4	0	-2	-4
O=S(=O)(Cc1c(F)cccc1Cl)c1ncn[nH]1	3	-8	8	-1	2
COc1ccc(/C=C2/SC(=S)N(n3c(C)ccc3C)C2=O)cc1	90*	-3	-27	1	-8
Cc1cccc(Nc2nc(N3CCCC3)nc(N3CCCC3)n2)c1	65	2	-6	1	11
